Screens as filed in PubChem.
An excerpt weighted towards active compounds, which were near 2.3% of everything screened.
Pemphigus Ab inh – blocks pemphigus antibody binding to human desmoglein-3; binding (percent of control), % at 10 µM; DSG3-coupled beads, scFv-anti-DSG3-GFP binding, flow cytometry; stronger effect = lower value; hit rate 0.48% among 310,000;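 active = binding more than 3 SD below its plate's average and above zero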
T cell modulator – modulates CD8 T cell binding to vesicles. 2C CD8+ T cell-vesicle binding, flow cytometry; stronger effect = lower value. response (vesicle binding), % at 7 µM. hit rate 0.068% among 330,000. AID 2052;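 active = response, share of CD8 T cells binding vesicles, and their 90th percentile fluorescence all below set limits, cut at about 80% in these data, passing the limit was not always enough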;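 note: values below 100% mean blocked vesicle binding to the CD8+ T cells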
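Material: murine 2C transgenic CD8+ T lymphocytes / Also added: QL9-peptide-loaded Drosophila micro-vesicles bearing Ld, ICAM-1 and B7-1 / Schedule: binding step 1.5 h, 37 °C, antibody labelling 20 min, ice / Signal: flow cytometry, PE anti-B7-1 (FL2) versus Alexa647 anti-CD8 (FL8), PFA-fixed / Evaluation: percent CD8+ FL2 mean versus row control / Benchmarks: naked versus QL9-loaded vesicles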
MCL1 BIM primary – inhibitors of human MCL1 binding to BIM-BH3 peptide. AID 2057. Q07820. GST-MCL1 / FITC-Bim-BH3 fluorescence polarization. inhibition, % at 10.9 µM. hit rate 0.68% among 320,000;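 active = inhibition above the mean inhibition of all tested compounds plus 3 SD, set per campaign, cut at about 40% in these data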;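 note: 0% = DMSO wells and 100% = unlabeled Bim-BH3 peptide control; higher means more loss of mP so more displacement of Bim peptide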
Target sequence (Q07820 whole entry, looked up): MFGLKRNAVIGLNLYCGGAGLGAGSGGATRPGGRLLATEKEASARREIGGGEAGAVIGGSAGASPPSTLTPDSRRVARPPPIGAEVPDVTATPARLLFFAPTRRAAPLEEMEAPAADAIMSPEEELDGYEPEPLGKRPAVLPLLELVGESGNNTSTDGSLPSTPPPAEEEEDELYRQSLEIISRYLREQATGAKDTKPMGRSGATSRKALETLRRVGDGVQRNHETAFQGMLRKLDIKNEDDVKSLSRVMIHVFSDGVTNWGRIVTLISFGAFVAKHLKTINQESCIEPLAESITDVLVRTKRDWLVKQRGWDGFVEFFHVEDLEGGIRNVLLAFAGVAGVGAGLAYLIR
Mcl-1 Bim block – disrupts Bim peptide binding to human Mcl-1; Bead-based flow cytometry, Bim peptide-Mcl-1 binding; Q07820; hit rate 0.1% among 190,000; inhibition, % at 10 µM; in the data active = inhibition above about 40%;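 note: 0% = no compound tracer wells and 100% = peptide blocker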
Mcl1-Noxa inh – disrupts binding of human Mcl-1 to Noxa peptide; Q07820; TR-FRET Mcl-1/Noxa peptide binding, 2 h; inhibition, % at 21.7 µM; hit rate 1.5% among 220,000;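 active = compounds that cut the protein-peptide binding signal by more than 50% relative to plate controls in a single-dose test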;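 note: His-tagged Mcl-1 with rhodamine Noxa BH3 peptide and terbium anti-His antibody; 0% = Mcl-1 plus Noxa peptide wells and 100% = peptide-only wells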
Mcl1 Bid PPI – Mcl-1/Bid interaction inhibition; Q07820; hit rate 0.97% among 220,000; inhibition, % at 21.7 µM; TR-FRET Mcl-1/Bid-Dy647 peptide binding, 1536-well;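 active = compounds that cut the binding signal by more than half at the single screening dose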;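 note: His-tagged Mcl-1 with europium anti-His antibody binding Bid BH3 peptide; 0% = Mcl-1 plus peptide wells and 100% = peptide-only wells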
Numbers without * were called inactive; i = inactive; ? = inconclusive; nt = no result shown.

SMILES	Pemphigus Ab inh	T cell modulator	MCL1 BIM primary	Mcl-1 Bim block	Mcl1-Noxa inh	Mcl1 Bid PPI
Cc1c(C(=O)NCc2ccc3c(c2)OCO3)sc2nc(-c3ccccc3)cn12	58*	966	1	-2	-16	-30
CC(=O)NNC(=O)CCn1c2c(c3ccccc31)CCCC2	109	592	9	nt	-8	-49
CC(Sc1nc2ncc(Cl)cc2[nH]1)C(=O)Nc1ccccc1[N+](=O)[O-] (centres undefined)	100	nt	nt	nt	nt	nt
CN1CCN(CCCCOc2ccccc2C=O)CC1	103	294	1	-3	14	56*
COCCNc1oc(/C=C/c2ccccc2OC)nc1S(=O)(=O)c1ccccc1	101	360	0	nt	nt	nt
COC(=O)c1ccc(NS(=O)(=O)c2ccc3c(c2)n(C)c(=O)n3C)cc1	76*	680	-2	nt	nt	nt
COC(=O)C1=C(C(=O)OC)[C@]2([C@H]3CCCCN[C@@H](Cc4ccccc4)C(=O)N3Cc3ccccc3)C=C[C@H]1O2	119	i	nt	nt	nt	nt
CC(=O)N1CC=C2C(C#N)=C(N)C(C#N)(C#N)[C@H](c3ccoc3)[C@H]2C1	100	338	52*	-4	-10	-19
Cc1ccc(S(=O)(=O)c2cc(Nc3ccccc3)ccc2O)cc1	98	337	12	nt	nt	nt
COc1ccc(CN(C)C(=O)C2CCN(C(=O)Nc3ccccc3)CC2)cc1	105	134	1	nt	nt	nt
O=c1[nH]c2cc(Cl)c(Br)cc2o1	126	nt	nt	nt	nt	nt
Cc1cccc(OCC(=O)Nc2ccc(N3CCN(C(=O)c4ccccc4)CC3)cc2)c1C	nt	309	3	nt	nt	nt
CC1Sc2ccc(S(=O)(=O)CCC(=O)NC3CCCCC3C)cc2NC1=O (centres undefined)	101	225	-2	nt	nt	nt
Cc1ccc2sc(NNC(=O)c3cc(=O)c4ccccc4o3)nc2c1C	95	616	15	1	66*	-25
CCOc1ccccc1NC(=O)CCNC(=O)N1CC(=O)Nc2ccccc21	108	nt	nt	nt	nt	nt
CSc1ncccc1C(=O)Nc1cccc(S(=O)(=O)N2CCCCCC2)c1	101	247	nt	nt	nt	nt
O=C(Nc1ccc2oc(=O)ccc2c1)c1ccc(-c2cccc(Cl)c2)o1	94	82	-11	nt	21	66*
c1ccc(CSc2ccc(-c3ccc4c(c3)OCO4)nn2)cc1	1.2*	920	10	17	11	5
O=C(CSc1ccsc1[N+](=O)[O-])NCc1ccccc1	101	654	8	-3	46	-12
O=C(COC(=O)c1ccc2c(c1)C(=O)N(Cc1ccncc1)C2=O)Nc1ccccc1[N+](=O)[O-]	127	206	13	-8	83*	20
COC(=O)C1CSC(c2ccc(Cl)cc2)N1C(=O)c1ccccc1 (centres undefined)	102	264	4	3	10	-18
COc1cc2c(cc1OC)C(c1ccccc1C(F)(F)F)CC(=O)N2 (centres undefined)	96	261	4	nt	nt	nt
COc1ccc(N2CCC(CNC(=S)Nc3cc(C)cc(C)c3)C2)cc1 (centres undefined)	103	108	6	nt	11	-148
CCOC(=O)C1CCN(CC(=O)Nc2c(C(=O)OC)[nH]c3cccc(Cl)c23)CC1	101	348	-3	0	4	99*
CN(C)c1ccc(NC(=O)c2cn(-c3ccccc3)nc2-c2cccs2)cc1	?	542	8	-4	77*	28
SMILES	Pemphigus Ab inh	T cell modulator	MCL1 BIM primary	Mcl-1 Bim block	Mcl1-Noxa inh	Mcl1 Bid PPI
CCC1Nc2ncnc(N3CCN(c4ccccn4)CC3)c2N(Cc2ccc(Cl)cc2)C1=O (centres undefined)	98	640	11	nt	nt	nt
CCOC(=O)Cc1csc(NC(=O)c2sc3nc4ccc(CC)cc4cc3c2N)n1	166	347	11	5	89*	91*
CCN(CC)c1ccc(NC(=O)Cn2cc3c(n2)CCC(C)C3)c(C)c1 (centres undefined)	103	125	-1	2	61*	-9
O=C(COC(=O)c1cc(-c2ccco2)nc2ccccc12)NCc1ccc2c(c1)OCO2	103	190	16	1	76*	22
O=C(NCCc1ccccc1)c1ccc(CS(=O)Cc2ccc(Cl)cc2)o1 (centres undefined)	nt	188	-1	nt	nt	nt
CCOc1ncccc1C(=O)OCC(=O)NC1CCCCCC1	101	nt	nt	nt	nt	nt
Cc1cc(C)c2c(c1)[C@@H]1C=CC[C@@H]1[C@H](c1ccc(S(=O)(=O)N3CCOCC3)cc1)N2	87	348	25	6	67*	17
